Test results published in ChEMBL document CHEMBL1142492 (J Med Chem, 2008).

Legend:
[1] = target: Protein kinase C epsilon type (Homo sapiens) (UniProt Q02156); experiment: Inhibition of PRKCE at 3 uM
[2] = target: MAP/microtubule affinity-regulating kinase 3 (Homo sapiens) (UniProt P27448); experiment: Inhibition of MARK3 at 3 uM
[3] = target: Histamine H3 receptor (Homo sapiens) (UniProt Q9Y5N1); experiment: Inhibition of human histamine H3 receptor at 3 uM
Outline: (§1)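 Counter-screen binding/enzyme panel at single 3 μM, n=2; results as percent inhibition. Species per target as listed (rat NMDA, GABAA sites; human receptors, transporters; rabbit ACE).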

[4] = target: Neuropeptide Y receptor type 2 (Homo sapiens) (UniProt P49146); experiment: Inhibition of human neuropeptide Y Y2 receptor at 3 uM
[5] = target: Serine/threonine-protein kinase PAK 6 (Homo sapiens) (UniProt Q9NQU5); experiment: Inhibition of PAK6 at 3 uM
Serine/threonine-protein kinase PAK 6 (Homo sapiens), sequence (Q9NQU5 whole entry, looked up): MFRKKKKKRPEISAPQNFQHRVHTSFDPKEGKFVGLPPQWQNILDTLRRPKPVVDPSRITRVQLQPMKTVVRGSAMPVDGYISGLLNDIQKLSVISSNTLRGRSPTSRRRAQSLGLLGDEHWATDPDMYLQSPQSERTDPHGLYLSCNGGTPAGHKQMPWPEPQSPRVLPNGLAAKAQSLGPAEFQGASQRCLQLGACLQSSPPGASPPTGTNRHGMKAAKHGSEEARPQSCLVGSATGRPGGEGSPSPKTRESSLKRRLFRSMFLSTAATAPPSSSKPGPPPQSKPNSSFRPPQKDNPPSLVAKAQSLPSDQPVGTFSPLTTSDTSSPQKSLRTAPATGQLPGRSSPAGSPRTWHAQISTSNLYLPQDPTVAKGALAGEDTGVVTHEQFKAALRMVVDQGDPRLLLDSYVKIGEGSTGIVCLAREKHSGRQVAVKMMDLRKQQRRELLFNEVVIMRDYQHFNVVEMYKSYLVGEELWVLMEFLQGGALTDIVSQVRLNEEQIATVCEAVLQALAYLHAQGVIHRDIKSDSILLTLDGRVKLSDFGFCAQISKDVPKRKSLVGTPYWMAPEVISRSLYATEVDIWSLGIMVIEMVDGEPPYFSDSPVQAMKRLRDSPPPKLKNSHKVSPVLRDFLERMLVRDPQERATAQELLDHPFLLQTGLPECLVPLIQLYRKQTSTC

[6] = target: Epidermal growth factor receptor (Homo sapiens) (UniProt P04626+P00533+Q15303+P21860); experiment: Inhibition of EGFR L747-S752del,P753S mutant at 3 uM; format: protein assay
hERG (KCNH2) = hERG (KCNH2) (Homo sapiens, UniProt Q12809); experiment: Inhibition of human ERG at 3 uM; outline: as §1
hERG (KCNH2), sequence (Q12809 whole entry): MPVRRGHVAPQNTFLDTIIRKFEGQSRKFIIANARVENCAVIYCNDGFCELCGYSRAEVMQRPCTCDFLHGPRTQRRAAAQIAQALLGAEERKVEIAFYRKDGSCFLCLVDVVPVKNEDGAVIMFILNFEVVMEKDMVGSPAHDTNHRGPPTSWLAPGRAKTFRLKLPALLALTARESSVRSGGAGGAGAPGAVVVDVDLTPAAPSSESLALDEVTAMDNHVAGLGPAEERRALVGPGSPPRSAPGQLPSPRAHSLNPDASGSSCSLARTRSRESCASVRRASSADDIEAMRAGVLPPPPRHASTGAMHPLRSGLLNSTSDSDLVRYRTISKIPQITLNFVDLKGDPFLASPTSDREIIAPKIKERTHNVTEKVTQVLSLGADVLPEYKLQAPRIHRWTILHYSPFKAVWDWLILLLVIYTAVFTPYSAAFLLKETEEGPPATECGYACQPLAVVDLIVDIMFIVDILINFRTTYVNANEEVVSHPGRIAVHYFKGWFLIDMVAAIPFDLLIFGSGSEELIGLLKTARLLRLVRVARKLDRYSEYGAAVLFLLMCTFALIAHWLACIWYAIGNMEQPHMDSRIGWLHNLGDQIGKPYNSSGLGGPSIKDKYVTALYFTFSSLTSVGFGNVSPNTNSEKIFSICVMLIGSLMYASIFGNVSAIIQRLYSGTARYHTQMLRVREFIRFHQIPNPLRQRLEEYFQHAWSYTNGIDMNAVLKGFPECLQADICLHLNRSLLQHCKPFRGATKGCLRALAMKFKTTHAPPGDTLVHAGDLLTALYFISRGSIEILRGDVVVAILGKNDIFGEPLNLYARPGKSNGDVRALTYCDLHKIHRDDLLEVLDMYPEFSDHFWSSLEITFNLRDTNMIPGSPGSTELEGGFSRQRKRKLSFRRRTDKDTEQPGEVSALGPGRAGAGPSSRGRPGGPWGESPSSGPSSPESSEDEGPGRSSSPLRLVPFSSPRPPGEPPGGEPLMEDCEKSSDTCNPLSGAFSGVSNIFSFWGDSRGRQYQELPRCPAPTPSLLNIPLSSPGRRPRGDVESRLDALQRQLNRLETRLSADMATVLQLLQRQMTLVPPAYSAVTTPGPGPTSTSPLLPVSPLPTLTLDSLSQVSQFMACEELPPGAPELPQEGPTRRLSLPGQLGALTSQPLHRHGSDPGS

[7] = target: Activin receptor type-1B (Homo sapiens) (UniProt P36896); experiment: Inhibition of ACVR1B at 3 uM
[8] = target: Cyclin-dependent kinase 7 (Homo sapiens) (UniProt P50613); experiment: Inhibition of CDK7 at 3 uM
[9] = target: Activin receptor type-1 (Homo sapiens) (UniProt Q04771); experiment: Inhibition of ACVR1 at 3 uM
Rattus norvegicus [10] = species on record: Rattus norvegicus; conditions: 3 uM
[11] = target: Serine/threonine-protein kinase PAK 4 (Homo sapiens) (UniProt O96013); experiment: Inhibition of PAK4 at 3 uM
[12] = target: Phosphatidylinositol 4,5-bisphosphate 3-kinase catalytic subunit delta isoform (Homo sapiens) (UniProt O00329); experiment: Inhibition of PIK3CD at 3 uM
[13] = target: Glutamate NMDA receptor (Rattus norvegicus) (UniProt P35439+Q00959+Q00960+Q00961+Q62645+Q8VHN2+Q9R1M7); experiment: Displacement of phencyclidine from rat NMDA receptor at 3 uM; format: protein-complex assay; outline: as §1
[14] = target: Serine/threonine-protein kinase 4 (Homo sapiens) (UniProt Q13043); experiment: Inhibition of MST1 at 3 uM
Serine/threonine-protein kinase 4 (Homo sapiens), sequence (Q13043 whole entry): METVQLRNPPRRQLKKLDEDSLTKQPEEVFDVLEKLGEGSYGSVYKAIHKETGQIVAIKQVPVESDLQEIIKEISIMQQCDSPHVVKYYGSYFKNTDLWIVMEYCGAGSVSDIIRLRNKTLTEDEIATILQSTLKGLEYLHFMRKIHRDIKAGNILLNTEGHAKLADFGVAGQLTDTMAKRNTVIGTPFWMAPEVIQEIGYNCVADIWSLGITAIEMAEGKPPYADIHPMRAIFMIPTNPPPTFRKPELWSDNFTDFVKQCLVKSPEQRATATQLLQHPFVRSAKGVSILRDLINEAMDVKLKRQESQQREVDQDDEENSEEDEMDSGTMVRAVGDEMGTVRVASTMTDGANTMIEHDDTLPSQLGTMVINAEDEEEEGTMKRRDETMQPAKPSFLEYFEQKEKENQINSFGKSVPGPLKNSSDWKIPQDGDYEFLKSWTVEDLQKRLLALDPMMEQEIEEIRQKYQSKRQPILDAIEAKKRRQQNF

[15] = target: Mitogen-activated protein kinase kinase kinase 5 (Homo sapiens) (UniProt Q99683); experiment: Inhibition of MAP3K5 at 3 uM
[16] = target: D(3) dopamine receptor (Homo sapiens) (UniProt P35462); experiment: Inhibition of human dopamine D3 receptor at 3 uM; outline: as §1
[17] = target: Serine/threonine-protein kinase DCLK3 (Homo sapiens) (UniProt Q9C098); experiment: Inhibition of DCAMKL3 at 3 uM
[18] = target: Mu-type opioid receptor (Homo sapiens) (UniProt P35372); experiment: Inhibition of human mu opioid receptor at 3 uM; outline: as §1
[19] = target: Misshapen-like kinase 1 (Homo sapiens) (UniProt Q8N4C8); experiment: Inhibition of MINK at 3 uM
[20] = target: Mitogen-activated protein kinase 7 (Homo sapiens) (UniProt Q13164); experiment: Inhibition of ERK5 at 3 uM
Outline: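 Single-concentration kinase panel scoring: each value is the percentage of enzyme activity remaining relative to a DMSO-only control. An activity statistically indistinct from DMSO control was scored "no hit".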

[21] = target: Mitogen-activated protein kinase 9 (Homo sapiens) (UniProt P45984); experiment: Inhibition of JNK2 at 3 uM
[22] = target: TRAF2 and NCK-interacting protein kinase (Homo sapiens) (UniProt Q9UKE5); experiment: Inhibition of TNIK at 3 uM
[23] = target: Activated CDC42 kinase 1 (Homo sapiens) (UniProt Q07912); experiment: Inhibition of TNK2 at 3 uM
[24] = target: Tyrosine-protein kinase Yes (Homo sapiens) (UniProt P07947); experiment: Inhibition of YES at 3 uM
[25] = target: Phosphatidylinositol 4-phosphate 5-kinase type-1 alpha (Homo sapiens) (UniProt Q99755); experiment: Inhibition of PIP5K1A at 3 uM
[26] = target: Serine/threonine-protein kinase ULK1 (Homo sapiens) (UniProt O75385); experiment: Inhibition of ULK1 at 3 uM
Serine/threonine-protein kinase ULK1 (Homo sapiens), sequence (O75385 whole entry): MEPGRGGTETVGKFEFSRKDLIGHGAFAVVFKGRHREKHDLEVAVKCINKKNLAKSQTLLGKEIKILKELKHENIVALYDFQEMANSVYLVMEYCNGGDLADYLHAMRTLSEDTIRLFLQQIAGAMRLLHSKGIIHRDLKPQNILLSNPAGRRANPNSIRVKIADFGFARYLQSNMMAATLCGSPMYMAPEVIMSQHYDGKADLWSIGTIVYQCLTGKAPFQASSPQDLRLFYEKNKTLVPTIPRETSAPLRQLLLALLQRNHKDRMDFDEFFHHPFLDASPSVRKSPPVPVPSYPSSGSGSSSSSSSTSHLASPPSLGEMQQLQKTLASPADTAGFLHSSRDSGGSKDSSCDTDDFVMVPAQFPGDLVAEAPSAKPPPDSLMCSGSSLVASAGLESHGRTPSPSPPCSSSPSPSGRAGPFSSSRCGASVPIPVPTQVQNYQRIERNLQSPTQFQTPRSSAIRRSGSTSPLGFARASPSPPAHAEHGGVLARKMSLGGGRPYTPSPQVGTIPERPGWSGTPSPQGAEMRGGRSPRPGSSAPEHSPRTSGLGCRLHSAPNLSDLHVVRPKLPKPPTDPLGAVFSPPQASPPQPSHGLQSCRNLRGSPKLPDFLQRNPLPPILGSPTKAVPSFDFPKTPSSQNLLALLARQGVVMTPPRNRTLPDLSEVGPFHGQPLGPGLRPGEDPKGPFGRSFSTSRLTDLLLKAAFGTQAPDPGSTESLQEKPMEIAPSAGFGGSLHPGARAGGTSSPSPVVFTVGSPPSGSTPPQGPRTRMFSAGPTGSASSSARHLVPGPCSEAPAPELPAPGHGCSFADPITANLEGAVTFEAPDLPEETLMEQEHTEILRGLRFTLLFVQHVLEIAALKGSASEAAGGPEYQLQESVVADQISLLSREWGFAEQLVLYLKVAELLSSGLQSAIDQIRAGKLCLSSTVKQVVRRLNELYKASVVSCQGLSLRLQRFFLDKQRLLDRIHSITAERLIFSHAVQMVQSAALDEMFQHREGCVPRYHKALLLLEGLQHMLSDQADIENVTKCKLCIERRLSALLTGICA

[27] = target: MAP kinase-interacting serine/threonine-protein kinase 2 (Homo sapiens) (UniProt Q9HBH9); experiment: Inhibition of MKNK2 at 3 uM
[28] = target: Serine/threonine-protein kinase ULK2 (Homo sapiens) (UniProt Q8IYT8); experiment: Inhibition of ULK2 at 3 uM
[29] = tested on: Epidermal growth factor receptor (Homo sapiens), P00533 [G719C]; experiment: Inhibition of EGFR G719C mutant at 3 uM; format: protein assay
[30] = target: Mitogen-activated protein kinase kinase kinase 9 (Homo sapiens) (UniProt P80192); experiment: Inhibition of MLK1 at 3 uM
[31] = target: Beta-2 adrenergic receptor (Homo sapiens) (UniProt P07550); experiment: Inhibition of human adrenergic beta2 receptor at 3 uM; outline: as §1
[32] = target: Tyrosine-protein kinase HCK (Homo sapiens) (UniProt P08631); experiment: Inhibition of HCK at 3 uM
Tyrosine-protein kinase HCK (Homo sapiens), sequence (P08631 2-526 limits assumed): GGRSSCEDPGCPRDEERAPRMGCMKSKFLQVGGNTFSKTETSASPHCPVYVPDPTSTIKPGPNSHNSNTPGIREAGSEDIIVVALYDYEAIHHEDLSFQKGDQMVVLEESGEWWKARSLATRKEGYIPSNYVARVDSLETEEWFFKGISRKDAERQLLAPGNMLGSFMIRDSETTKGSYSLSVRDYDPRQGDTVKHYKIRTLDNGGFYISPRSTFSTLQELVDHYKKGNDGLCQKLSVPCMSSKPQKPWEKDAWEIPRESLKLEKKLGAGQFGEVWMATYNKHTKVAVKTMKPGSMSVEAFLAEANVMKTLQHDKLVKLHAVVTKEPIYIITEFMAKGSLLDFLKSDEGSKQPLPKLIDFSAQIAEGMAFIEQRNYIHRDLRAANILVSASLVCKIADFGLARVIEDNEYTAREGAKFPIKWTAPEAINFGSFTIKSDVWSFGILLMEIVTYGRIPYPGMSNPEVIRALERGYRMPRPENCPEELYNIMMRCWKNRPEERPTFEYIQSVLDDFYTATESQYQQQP

[33] = target: Calcium/calmodulin-dependent protein kinase type 1G (Homo sapiens) (UniProt Q96NX5); experiment: Inhibition of CAMK1G at 3 uM
[34] = target: Dual specificity protein kinase CLK1 (Homo sapiens) (UniProt P49759); experiment: Inhibition of CLK1 at 3 uM
Rattus norvegicus [35] = species on record: Rattus norvegicus; conditions: 3 uM; remark: listed apart in the source
[36] = target: Serine/threonine-protein kinase TAO1 (Homo sapiens) (UniProt Q7L7X3); experiment: Inhibition of TAOK1 at 3 uM
[37] = target: Serine/threonine-protein kinase SIK2 (Homo sapiens) (UniProt Q9H0K1); experiment: Inhibition of SNF1LK2 at 3 uM
[38] = target: Adenosine receptor A1 (Homo sapiens) (UniProt P30542); experiment: Inhibition of human adenosine A1 receptor at 3 uM; outline: as §1
[39] = target: Insulin-like growth factor 1 receptor (Homo sapiens) (UniProt P08069); experiment: Inhibition of IGF1R at 3 uM
[40] = target: Alpha-1B adrenergic receptor (Rattus norvegicus) (UniProt P15823); experiment: Inhibition of rat adrenergic Alpha-1B receptor at 3 uM
CYP2D6 = CYP2D6 (Homo sapiens, UniProt P10635); experiment: Inhibition of human CYP2D6 at 10 uM; format: ADME
[41] = target: Serine/threonine-protein kinase 17B (Homo sapiens) (UniProt O94768); experiment: Inhibition of DRAK2 at 3 uM
[42] = target: MAP kinase-activated protein kinase 2 (Homo sapiens) (UniProt P49137); experiment: Inhibition of MAPKAPK2 at 3 uM
MAP kinase-activated protein kinase 2 (Homo sapiens), sequence (P49137 whole entry, looked up): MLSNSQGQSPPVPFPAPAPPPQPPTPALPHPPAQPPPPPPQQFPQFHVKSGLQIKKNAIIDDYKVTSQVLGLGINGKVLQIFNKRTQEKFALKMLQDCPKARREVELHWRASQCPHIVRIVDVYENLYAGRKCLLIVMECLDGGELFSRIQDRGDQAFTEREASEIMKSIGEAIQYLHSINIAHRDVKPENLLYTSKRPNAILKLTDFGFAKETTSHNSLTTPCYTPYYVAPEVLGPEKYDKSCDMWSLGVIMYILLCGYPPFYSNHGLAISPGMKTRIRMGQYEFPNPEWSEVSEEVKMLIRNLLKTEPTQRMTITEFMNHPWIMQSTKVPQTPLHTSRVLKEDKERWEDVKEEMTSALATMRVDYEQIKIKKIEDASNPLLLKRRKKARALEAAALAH

[43] = target: Calcium/calmodulin-dependent protein kinase kinase 1 (Homo sapiens) (UniProt Q8N5S9); experiment: Inhibition of CAMKK1 at 3 uM

MAP/microtubule affinity-regulating kinase 3 (Homo sapiens), sequence (P27448 whole entry, looked up): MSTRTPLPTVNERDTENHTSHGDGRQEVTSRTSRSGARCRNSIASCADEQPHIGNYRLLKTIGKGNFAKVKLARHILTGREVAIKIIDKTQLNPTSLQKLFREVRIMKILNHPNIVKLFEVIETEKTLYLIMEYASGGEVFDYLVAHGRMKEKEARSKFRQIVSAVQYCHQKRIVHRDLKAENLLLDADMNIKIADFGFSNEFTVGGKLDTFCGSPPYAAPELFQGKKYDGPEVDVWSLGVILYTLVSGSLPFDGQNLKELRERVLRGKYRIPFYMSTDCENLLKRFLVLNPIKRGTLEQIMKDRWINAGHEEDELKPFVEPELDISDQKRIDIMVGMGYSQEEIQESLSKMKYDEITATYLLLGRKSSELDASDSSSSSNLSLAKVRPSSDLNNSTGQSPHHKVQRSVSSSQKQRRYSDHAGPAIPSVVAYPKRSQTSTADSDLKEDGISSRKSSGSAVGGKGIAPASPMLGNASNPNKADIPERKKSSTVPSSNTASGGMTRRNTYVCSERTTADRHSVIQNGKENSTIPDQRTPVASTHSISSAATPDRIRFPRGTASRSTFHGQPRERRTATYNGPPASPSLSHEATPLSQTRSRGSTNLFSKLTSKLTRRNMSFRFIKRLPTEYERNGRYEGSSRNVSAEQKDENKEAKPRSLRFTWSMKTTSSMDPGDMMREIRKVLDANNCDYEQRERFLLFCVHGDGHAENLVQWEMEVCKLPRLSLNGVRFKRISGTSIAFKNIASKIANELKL

CN(C)CCOc1cc(-c2cn[nH]c2)ccc1NC(=O)C1COc2ccccc2O1 (stereo not given) [SR-3677]
inhibition [1]: < 10% | inhibition [2]: < 10% | inhibition [3]: -2% | inhibition [4]: 0% | inhibition [5]: < 10% | inhibition [6]: < 10% | inhibition at 3 µM (hERG (KCNH2)): 31% | inhibition [7]: < 10% | inhibition [8]: < 10% | inhibition [9]: < 10% | inhibition (Rattus norvegicus [10]): -6% | inhibition [11]: < 10% | inhibition [12]: < 10% | inhibition [13]: -2% | inhibition [14]: < 10% | inhibition [15]: < 10% | inhibition [16]: 15% | inhibition [17]: < 10% | inhibition [18]: 5% | inhibition [19]: < 10% | inhibition [20]: < 10% | inhibition [21]: < 10% | inhibition [22]: < 10% | inhibition [23]: < 10% | inhibition [24]: < 10% | inhibition [25]: < 10% | inhibition [26]: < 10% | inhibition [27]: < 10% | inhibition [28]: < 10% | inhibition [29]: < 10% | inhibition [30]: < 10% | inhibition [31]: 19% | inhibition [32]: < 10% | inhibition [33]: < 10% | inhibition [34]: 94.9% | inhibition (Rattus norvegicus [35]): 24% | inhibition [36]: < 10% | inhibition [37]: < 10% | inhibition [38]: -4% | inhibition [39]: < 10% | inhibition [40]: 68% | inhibition at 10 µM (CYP2D6): 75% | inhibition [41]: < 10% | inhibition [42]: < 10% | inhibition [43]: < 10%
